# MPTP block = mitochondrial permeability transition pore inhibitors, primary screen, biochemical, isolated mouse mitochondria, absorbance | inhibition, % at 10 µM | AID 602449, 2012 | Ca2+ swelling absorbance, 30 min | 1.4% of 360,000 active;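 active = inhibition of 50% or more, scaled per plate between neutral and stimulator controls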;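 note: 0% = DMSO wells given calcium and 100% = 1 mM EGTA wells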
# TAAR1 ag = human TAAR1 agonists, primary screen, Fluo-8 calcium fluorescence, CHO RD-HGA16 cells; vehicle wells 0%, saturating PEA agonist 100%; AID 624467, 2012; 0.99% of 360,000 active; activation, % at 3 µM; Trace amine-associated receptor 1 (Homo sapiens), Q96RJ0;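 active = activation above the mean activation of all test compounds in the run plus 3 SD, cut at about 38% in these data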
#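 Test system: RD-HGA16 (CHO) cells co-expressing Gα16 and hTAAR1 / Benchmarks: DMSO vehicle as 0%, PEA at EC100 as 100% / Repeats: no replicates (n 1) / Measure: % activation from peak over basal fluorescence ratio, DMSO-to-PEA scaled / Timing: 17-24 h plating, Fluo-8 75 min 37 °C, 30 min RT / Technique: kinetic Fluo-8 calcium fluorescence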
# DAGLB inh = DAGLB lipase inhibitors, primary screen, biochemical, fluorescence, HTS | Diacylglycerol lipase-beta (Homo sapiens), Q8NCG7 | HEK293T DAGLB membrane lysate, EnzChek fluorogenic substrate | inhibition, % at 5.17 µM | 0.059% of 340,000 active | AID 504411, 2011; in the data active = inhibition above about 34%;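 note: 0% = enzyme with vehicle and 100% = wells lacking enzyme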
# Target sequence (Q8NCG7 whole entry, looked up): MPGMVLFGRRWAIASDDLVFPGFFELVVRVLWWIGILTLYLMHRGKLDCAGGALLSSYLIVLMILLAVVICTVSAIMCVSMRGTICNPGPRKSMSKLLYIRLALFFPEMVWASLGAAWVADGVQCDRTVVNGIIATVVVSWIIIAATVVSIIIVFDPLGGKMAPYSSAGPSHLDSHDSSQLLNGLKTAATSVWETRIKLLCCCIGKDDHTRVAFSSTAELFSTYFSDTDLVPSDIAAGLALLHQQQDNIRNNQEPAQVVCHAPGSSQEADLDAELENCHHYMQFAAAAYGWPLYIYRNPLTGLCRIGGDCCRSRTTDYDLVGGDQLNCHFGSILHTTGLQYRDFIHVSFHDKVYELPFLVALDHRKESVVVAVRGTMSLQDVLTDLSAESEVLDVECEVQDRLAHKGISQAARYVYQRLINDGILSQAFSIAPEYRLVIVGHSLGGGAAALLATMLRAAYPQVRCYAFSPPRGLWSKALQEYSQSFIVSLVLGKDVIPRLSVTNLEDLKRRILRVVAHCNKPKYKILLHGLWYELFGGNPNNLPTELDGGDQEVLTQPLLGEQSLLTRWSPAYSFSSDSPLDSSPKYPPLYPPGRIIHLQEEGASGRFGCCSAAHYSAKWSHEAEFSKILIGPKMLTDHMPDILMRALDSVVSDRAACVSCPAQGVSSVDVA
# GPR7 antag = GPR7 receptor antagonists, primary screen, cell-based, fluorescence, single concentration; Neuropeptides B/W receptor type 1 (Homo sapiens), P48145; GPR7-expressing cells, fluorescence antagonist assay; inhibition, % at 4.4 µM; 1.1% of 290,000 active; AID 1861, 2009; in the data active = inhibition above about 16%, passing the limit was not always enough;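 note: cells stimulated with the agonist NPW; 0% = agonist with vehicle and 100% = vehicle without agonist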
# TAAR1 antag = human TAAR1 antagonists, primary screen, Fluo-8 calcium fluorescence, CHO RD-HGA16 cells; Trace amine-associated receptor 1 (Homo sapiens), Q96RJ0; antagonist; inhibition, % at 3 µM; 1.5% of 360,000 active; AID 624466, 2012;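 active = inhibition above a per-plate cutoff, the mean inhibition of test compounds on that plate plus 3 SD, cut at about 49% in these data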;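 note: 0% = DMSO plus EC80 beta-PEA response and 100% = DMSO alone without agonist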
#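 Material: CHO RD-HGA16 cells bearing hTAAR1; compound dosing: one-point dosing, 3 µM nominal final; schedule: dye loading 75 min at 37 °C, then 30 min room temperature; measured by: calcium fluorescence with Fluo-8; control set: vehicle and agonist controls; replication: n of 1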
# nonsel antag count = nonselective antagonists in TAAR1 counter-screen cells, counter-screen for hTAAR1 antagonist project, cell-based, fluorescence, calcium; shares compounds with TAAR1 antag; counterscreen cell line, antagonist mode; inhibition, % at 3 µM; 77% of 2,400 active; AID 651780, 2012; in the data active = inhibition above about 22%;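 note: CHO-Ga16 host cells stimulated with ATP at an EC80 level; 0% = agonist EC80 plus vehicle and 100% = vehicle without agonist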
# TAAR1 antag conf = human TAAR1 antagonists, retest of hits, confirmation, cell-based, fluorescence. shares compounds with TAAR1 antag. TAAR1-expressing cells, fluorescence antagonist read-out. inhibition, % at 3 µM. 40% of 2,400 active. AID 651785, 2012; in the data active = inhibition above about 49%;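 note: CHO-Ga16 host cells challenged with agonist PEA near its EC80; 0% = agonist at EC80 plus vehicle and 100% = vehicle with no agonist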
# Ga16 nonsel ag = calcium activation in Ga16-expressing cells, counter-screen for TAAR1 antagonist project, cell-based, fluorescence; shares compounds with TAAR1 antag; agonist counterscreen; activation, % at 3 µM; 18% of 2,400 active; AID 651953, 2012; in the data active = activation above about 12%;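 note: 0% = vehicle wells and 100% = saturating stimulus response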
# TAAR1 ag count = TAAR1 activation by candidate antagonists – cell-based, fluorescence, counter-screen for TAAR1 antagonist project; 2% of 2,400 active; hTAAR1 cell line, agonist mode; activation, % at 3 µM; shares compounds with TAAR1 antag; AID 651955, 2012; in the data active = activation above about 37%;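 note: CHO cells stably expressing TAAR1 with calcium dye readout; 0% = DMSO vehicle and 100% = full agonist response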
# * hit, by the source's call; / = no result shown. Hits are enriched below; roughly 4% of the tested compounds scored in any of these assays.
SMILES,MPTP block,TAAR1 ag,DAGLB inh,GPR7 antag,TAAR1 antag,nonsel antag count,TAAR1 antag conf,Ga16 nonsel ag,TAAR1 ag count
Cc1cc(C)c2c(=N)c3ccccc3n(CCCCCCCCn3c4ccccc4c(=N)c4c(C)cc(C)nc43)c2n1,9,10,2,/,-27,/,/,/,/
C[C@@H]1ON(C)[C@H]2C[C@H]3c4[nH]c5c(-c6ccc7c(c6)OCO7)cccc5c4CCN3C(=O)[C@@H]12,/,9,/,/,62*,27*,45,7,5
CC(C)=CCN1C(=O)[C@]2(OCCC=C[C@H]2C)c2c(Br)cccc21,/,-2,/,/,-19,/,/,/,/
Cc1ccccc1NC(=S)Nc1ccccc1,0,2,-1,-12,10,/,/,/,/
O=C(c1[nH]c(C(F)(F)F)nc1-c1ccccc1)N1CCc2c([nH]c3ccccc23)C1,1,13,/,/,-6,/,/,/,/
O=C(Nc1ccc(-c2csc(Nc3ccccc3)n2)cc1)c1ccccc1,1,6,0,2,74*,26*,53*,5,6
CCC/C=C/c1ccc(CN2C(C)C(=O)N(Cc3cn(CCC4OCCO4)nn3)CCS2(=O)=O)cc1 (centres undefined),1,0,-3,/,-2,/,/,/,/
COc1ccc(CNC(=O)C(c2ccco2)N(Cc2cccs2)C(=O)Cc2cccs2)cc1 (centres undefined),-2,20,-3,-18,75*,35*,63*,9,7
Oc1ccc(N=Nc2ccc3c(c2)OCCO3)c(O)c1,10,1,16,-12,-15,/,/,/,/
COc1ccc(C2CC(=O)C(c3ccccc3)=CN2Cc2ccccc2)cc1 (centres undefined),/,2,/,/,58*,28*,48,3,9
COc1ccc(OC)c(S(=O)(=O)NC(=O)C2(C)CCN2C(=O)C2(c3ccc(Cl)cc3)CC2)c1 (centres undefined),-2,3,/,/,-20,/,/,/,/
COc1ccc(-c2csc3ncnc(N4CCN(c5ccccc5OC)CC4)c23)cc1,0,1,-6,8,62*,27*,41,5,10
Cc1ccc(C)c(S(=O)(=O)N2CCN(c3nc(-c4cccnc4)nc4ccccc34)CC2)c1,-2,5,-6,/,61*,13,38,6,8
C=CC[C@H](CC(=O)N(CCO)Cc1ccccc1)C(=O)N[C@@H](COC(=O)[C@H](CC=C)CC(=O)OC(C)(C)C)Cc1c[nH]c2ccccc12,0,14,0,/,69*,30*,42,5,3
NC(=O)c1ncn([C@@H]2O[C@H](C(=O)N3CCCN(Cc4ccccc4F)CC3)[C@@H](O)[C@H]2O)n1,/,2,/,/,-22,/,/,/,/
CCCCN1C(=O)C(CC(=O)NCc2ccco2)CC(C(=O)N(C(C)C)C(C)C)=C1C (centres undefined),0,-1,/,/,0,/,/,/,/
COc1ccccc1NC(=O)Nc1nc(CC(=O)N2CCN(c3ccccc3OC)CC2)cs1,-2,21,1,/,69*,35*,54*,11,8
O=C(Nc1cc(C(F)(F)F)cc(C(F)(F)F)c1)O[C@@H]1c2ccccc2[C@@H]2Cc3csc[n+]3[C@H]12,7,0,/,/,-22,/,/,/,/
CC(C)c1[nH]nc2c1C(c1ccccc1)N(c1ccccc1)C2=O (centres undefined),/,2,/,/,-14,/,/,/,/
CCOc1ccc(/C=C2\SC(=O)N(CCNC(=O)C3COc4ccccc4O3)C2=O)cc1OC (centres undefined),38,9,-1,-16,78*,35*,47,9,4
CCN(CC)S(=O)(=O)c1ccc2nc(NC(=O)c3cccs3)sc2c1,0,37,2,-11,63*,18,37,10,17
Cc1ccccc1N(CC(=O)Nc1ccccc1C(=O)NCc1ccco1)S(=O)(=O)c1ccccc1,1,10,-2,-7,69*,31*,47,7,3
COc1cc(NC(=O)CSc2nnnn2Cc2ccccc2)cc(OC)c1,0,2,3,13,3,/,/,/,/
COc1ccc(CNC(=O)C(c2ccc(C)cc2)N(Cc2cccs2)C(=O)c2ccc3c(c2)OCCO3)cc1 (centres undefined),1,23,-3,-8,66*,31*,52*,15*,17
CC(=O)N1CCN(C(=O)COC(=O)/C=C/c2ccc(C(F)(F)F)cc2)CC1,-1,3,1,/,6,/,/,/,/
SMILES,MPTP block,TAAR1 ag,DAGLB inh,GPR7 antag,TAAR1 antag,nonsel antag count,TAAR1 antag conf,Ga16 nonsel ag,TAAR1 ag count
CCOc1ccccc1C(=O)NCC(=O)N(C)CC(=O)Nc1ccc(N2CCOCC2)cc1,1,1,0,/,-16,/,/,/,/
CC1(C(=O)NS(=O)(=O)Cc2ccccc2C(F)(F)F)CCN1C(=O)Cc1cccs1 (centres undefined),-2,0,/,/,1,/,/,/,/
CCCOc1cccc(C(=O)N(Cc2ccco2)C2CCS(=O)(=O)C2)c1 (centres undefined),-2,-5,-1,-4,102*,0,0,0,-1
CC(C)c1nc2scc(-c3ccc(Cl)cc3)c2c(=O)n1N,4,3,-9,-26,66*,32*,39,6,0
COc1ccc(-c2cc(C(=O)OCC(=O)N3CCCC3)c3ccccc3n2)cc1,-13,6,-4,2,15,/,/,/,/
CCOC(=O)c1sc(NC(=O)CCc2ccccc2)nc1C,1,5,-3,1,2,/,/,/,/
CC(C)NC(=O)N(C)C[C@@H]1OCc2cnnn2CCCC(=O)N([C@H](C)CO)C[C@@H]1C,0,0,-2,/,14,/,/,/,/
C=Cc1cc2c(cc1O)CCC1C2CCC2(C)C(O)CCC12 (centres undefined),7,8,-3,/,58*,23*,44,9,7
O=C(CC(C(=O)c1ccccc1)c1ccccc1)c1ccccc1 (centres undefined),1,1,-10,/,67*,23*,40,6,2
O=C(c1ccccc1)N1CCN(C(=O)c2ccc3c(c2)OCO3)CC1,0,2,1,7,14,/,/,/,/

# Source: PubChem BioAssay (several laboratories)
